# Most compounds without a hit are left out; they make up all but 2.9% or so of the library.
# ERAP1 HTS inh: human ERAP1 aminopeptidase inhibitors, primary screen, biochemical, single point, plate reader | inhibition, % at 10.7 µM | AID 652197, 2013 | 0.15% of 340,000 active | recombinant ERAP1, Leu-AMC fluorescence, 60 min | Endoplasmic reticulum aminopeptidase 1 (Homo sapiens), Q9NZ08;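 active means mean replicate inhibition of at least 30%, or all replicates individually reaching that 30% level; inactive means mean below 30% and not every replicate reaching it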;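 further: 0% = neutral control wells and 100% = L-leucinethiol positive control wells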
# S100A4 inh HTS: inhibitors of S100A4-myosin IIA peptide binding, primary screen, biochemical, fluorescence polarization, TAMRA-MyoIIA peptide. Protein S100-A4 (Homo sapiens), P26447. inhibition, % at 10.7 µM. 0.14% of 360,000 active. AID 652163, 2013;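 active means mean inhibition of at least 70% across replicates, with every replicate also reaching that level; inconclusive means mean inhibition reaches 70% but some replicates fall short; inactive means mean inhibition below 70%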
# Target sequence (P26447 whole entry, looked up): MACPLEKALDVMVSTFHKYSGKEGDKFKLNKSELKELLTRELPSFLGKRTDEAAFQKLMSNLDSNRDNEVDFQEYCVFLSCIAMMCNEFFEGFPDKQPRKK
#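 System – human S100A4 monomer protein, biochemical binding assay · Buffer or medium – Calcium-containing HEPES buffer, pH 7.2 · Timing – 5 min between mix addition and reading · Also added – TAMRA-labelled myosin IIA heavy-chain peptide probe, 5 nM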
# SIRT5 inh: SIRT5 desuccinylase inhibitors, primary screen, biochemical, fluorescence imaging, single point, set 5; NAD-dependent protein deacylase sirtuin-5, mitochondrial (Homo sapiens), Q9NXA8; Purified SirT5, succinyl-peptide AMC, trypsin-coupled fluorescence; inhibition, % at 15 µM; 1.1% of 330,000 active; AID 652115, 2013; in the data active means inhibition above about 15%; inconclusive means no clear call, values can overlap the other calls
# Target sequence (Q9NXA8 whole entry, looked up): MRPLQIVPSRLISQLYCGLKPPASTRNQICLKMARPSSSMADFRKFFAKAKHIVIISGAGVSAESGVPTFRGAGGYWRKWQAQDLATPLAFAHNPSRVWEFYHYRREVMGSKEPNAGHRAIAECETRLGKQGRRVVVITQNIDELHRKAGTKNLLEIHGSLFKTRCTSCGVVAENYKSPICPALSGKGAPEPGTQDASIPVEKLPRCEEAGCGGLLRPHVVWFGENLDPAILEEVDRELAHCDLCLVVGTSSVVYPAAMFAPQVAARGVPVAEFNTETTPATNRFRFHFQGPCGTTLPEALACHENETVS
# CAL PDZ FP-1: CAL PDZ peptide-binding inhibitors, primary screen, biochemical, fluorescence polarization, Cer-tagged CAL PDZ, HTS; Golgi-associated PDZ and coiled-coil motif-containing protein (Homo sapiens), Q9HD26; purified CAL PDZ, TMR-peptide fluorescence polarization, 1 h; inhibition, % at 20 µM; 0.02% of 330,000 active; AID 504414, 2011;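 active means highest replicate inhibition of at least 40%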;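 further: plate controls were DMSO neutral control wells for no effect and unlabeled competitor peptide control wells for full effect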
#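 Control set: unlabelled peptide and DMSO controls / Material: purified CerCALP PDZ construct / Timing: 1 h incubation at room temperature before polarization reading / Doses: 20 µM, one dose / Detection: fluorescence polarization (mP)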
# CAL PDZ FP-2: untagged CAL PDZ binding inhibitors, primary screen, biochemical, fluorescence polarization, HTS; Golgi-associated PDZ and coiled-coil motif-containing protein (Homo sapiens), Q9HD26; purified CAL PDZ, TMR-peptide fluorescence polarization, 1 h; inhibition, % at 24.9 µM; 0.92% of 300,000 active; AID 602252, 2012;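 active means mean inhibition of at least 30% with at least half of replicates also reaching 30%; inconclusive means no clear call, values can overlap the other calls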;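 further: 0% = DMSO neutral control and 100% = excess unlabeled competitor peptide PRC23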
# DENV2 CPE rescue: inhibitors of DENV2 cytopathic effect, primary screen, cell-based, plate reader, single concentration | CPE inhibition, % at 9.99 µM | AID 651640, 2012 | 1.7% of 350,000 active | DENV2-infected cells, cytopathic effect rescue; in the data active means CPE inhibition above about 20%, passing the limit was not always enough; inconclusive means no clear call, values can overlap the other calls; tested in BHK-21 cells;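 further: 0% = median of neutral control wells and 100% = median of positive control wells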
# * = called active by the depositor; ? = inconclusive; nt = no result shown.
SMILES,ERAP1 HTS inh,S100A4 inh HTS,SIRT5 inh,CAL PDZ FP-1,CAL PDZ FP-2,DENV2 CPE rescue
Cn1cc(CN(CCCN2CCOCC2)C(=S)Nc2cccc(Cl)c2)c2ccccc21,2.0,2.3,nt,-0.2,-1.3,40.1*
COc1ccc(NC(=O)C2CCCN2S(=O)(=O)c2ccc3c(c2)CCC(=O)N3)c(OC)c1 (centres undefined),-2.2,-4.5,nt,-0.7,nt,37.2*
O=C(Nc1cccc(S(=O)(=O)N2CCOCC2)c1)c1ccccn1,1.8,-13.2,-6.5,0.6,75.3*,-0.9
O=C(c1cnccn1)N1CC(=O)N2[C@H](CO)[C@@H](c3ccc(-c4ccc(F)cc4)cc3)[C@H]2C1,-0.2,124.3*,1.2,nt,nt,8.7
CCCc1c(C)[nH]c2ccc(C(=O)O)cc2c1=S,24.1,-5.3,26.2*,-0.1,-10.6,19.0
O=C(c1ccccc1)N1CC[C@@H]2[C@H]1c1cc(-c3ccc(F)cc3)ccc1N[C@@H]2CO,nt,nt,nt,nt,nt,28.7*
CN(C)CC(=O)Nc1ccc2c(c1)[C@H]1C[C@H](CC(=O)NCc3ccncc3)O[C@H](CO)[C@H]1O2,-1.7,3.6,-5.4,nt,nt,4.2
CN(C1CCCCC1)S(=O)(=O)c1cccc(C(=O)Nc2ccccn2)c1,-3.7,-1.7,0.8,0.0,-0.6,8.0
C[C@H](CO)N1C[C@H](C)[C@H](CN(C)CC2CC2)Oc2ncc(-c3ccc(F)cc3)cc2C1=O,-0.1,-16.0,-2.9,nt,nt,1.6
C[C@@H]1CN([C@H](C)CO)C(=O)c2cc(C3=CCCC3)cnc2O[C@H]1CN(C)C(=O)C1CCOCC1,2.1,13.0,1.1,nt,nt,37.6*
Cc1ccc(S(=O)(=O)N(C)C)cc1NC(=O)COC(=O)c1n[nH]c(=O)c2ccccc12,4.8,1.6,2.6,-0.1,-1.4,2.1
CC[n+]1c(C=C2C=C(C)OC(C)=C2)sc2ccccc21,11.6,2.5,19.3*,-0.7,2.9,nt
CCNC(=O)C[C@H]1CC[C@H]2[C@@H](COC[C@@H](O)CN2C(=O)Nc2ccc(C(F)(F)F)cc2)O1,3.0,12.5,64.3*,nt,nt,-1.5
Cc1ccccc1S(=O)(=O)N1C[C@H](O)COC[C@@H]2O[C@@H](CC(=O)NCc3ccccc3Cl)CC[C@H]21,-1.6,114.5*,9.1,nt,nt,-0.4
C[C@@H]1CN([C@@H](C)CO)S(=O)(=O)c2ccc(C#CCN(C)C)cc2O[C@@H]1CN(C)C(=O)C1CCC1,0.0,-15.6,3.9,nt,nt,17.0
C[C@@H]1CCCCO[C@H](CN(C)Cc2ccncc2)[C@@H](C)CN([C@H](C)CO)C(=O)c2cc(NC(=O)NC3CCCCC3)ccc2O1,1.5,6.2,4.5,nt,nt,11.4
O=C1[C@H]2[C@@H](c3ccccc3)N[C@]3(CCCN(Cc4ccc(Cl)cc4)C3=O)[C@H]2C(=O)N1Cc1ccccc1,-5.5,1.4,11.3,nt,nt,44.2*
O=C1CN(S(=O)(=O)Cc2ccccc2)C[C@@H]2[C@@H](c3ccc(C#CC4CC4)cc3)[C@H](CO)N12,0.9,-4.0,-1.3,nt,nt,-7.2
CCN1C(=O)c2cccc3cccc1c23,43.8*,-0.5,-2.5,-1.8,-6.9,3.8
C[C@H]1CN([C@@H](C)CO)C(=O)c2cccc(NS(=O)(=O)c3ccc(F)cc3)c2O[C@@H]1CN(C)Cc1ccc(Cl)c(Cl)c1,-1.7,-0.4,6.6,nt,nt,23.0*
c1ccc(N/N=C(\Cc2nc3ccccc3[nH]2)c2ccccc2)cc1,0.1,0.2,-1.2,-3.9,-2.0,14.4
Cc1ccccc1-c1ccc([C@@H]2[C@@H](CO)N3CCCCN(C(=O)c4cccnc4)C[C@H]23)cc1,1.0,-0.8,0.3,nt,nt,49.1*
O=C(NNc1ccccc1)/C(=C\c1cccnc1)NC(=O)c1ccccc1,-2.4,-2.8,1.5,-0.3,73.1*,2.2
COc1ccccc1NC(=O)N(C)C[C@H]1Oc2cc(Br)ccc2S(=O)(=O)N([C@@H](C)CO)C[C@H]1C,1.0,15.0,0.2,nt,nt,0.1
COc1ccc(CNc2nc3nc(C)c(Cl)c(=O)n3[nH]2)cc1OC,nt,nt,nt,0.9,-9.3,nt
SMILES,ERAP1 HTS inh,S100A4 inh HTS,SIRT5 inh,CAL PDZ FP-1,CAL PDZ FP-2,DENV2 CPE rescue
Cc1sc2ncnc(N3CCC(C(=O)NNC(=O)c4ccccc4Cl)CC3)c2c1C,2.8,-3.9,-1.8,-2.3,37.0*,-0.3
COCC(=O)Nc1ccc2c(c1)OC[C@H](C)N(C(C)=O)C[C@H](C)[C@@H](OC)CN(C)C2=O,1.9,16.0,-0.9,nt,nt,-10.7
C[C@H]1CCCCO[C@H](CN(C)C(=O)Nc2ccc3c(c2)OCO3)[C@@H](C)CN([C@@H](C)CO)C(=O)c2cc(NC(=O)NC3CCCCC3)ccc2O1,nt,nt,nt,nt,nt,85.4*
CC=Cc1ccc2n(c1=O)C[C@@H]1[C@@H](CO)[C@H](C(=O)NCCc3cn(C)cn3)N(C(=O)CC)[C@H]21 (mixture of isomers),-3.2,-5.6,-2.3,nt,nt,3.5
COc1ccc(CN(C)C[C@H]2OCCCC[C@H](C)Oc3ccc(NC(=O)NC(C)C)cc3C(=O)N([C@@H](C)CO)C[C@@H]2C)cc1,-0.8,-8.2,-3.0,nt,nt,4.4
Cc1sc2ncnc(Sc3ccccc3C(=O)O)c2c1C,-0.5,-9.1,1.7,-0.4,2.0,11.6
COc1ccc2c3c([nH]c2c1)[C@@H](CO)N(C(=O)c1ccc(F)cc1)CC31CCN(C(=O)CC2CC2)CC1,nt,nt,nt,nt,nt,6.1
COCC#Cc1cnc2c(c1)C(=O)N([C@@H](C)CO)C[C@H](C)[C@@H](CN(C)C(=O)C1CCC1)O2,2.2,-1.1,2.5,nt,nt,1.7
Cc1ccc(S(=O)(=O)NCC[C@@H]2CC[C@@H](NC(=O)CCN3CCCCC3)[C@H](CO)O2)cc1,-1.8,2.4,10.4,nt,nt,-10.3
C[C@H](CO)N1C[C@H](C)[C@H](CN(C)Cc2ccc(C(F)(F)F)cc2)Oc2ccc(NC(=O)CCCN(C)C)cc2C1=O,1.0,0.3,nt,nt,nt,-1.6
C[C@H](CO)N1C[C@H](C)[C@@H](CN(C)S(C)(=O)=O)Oc2ccc(NS(=O)(=O)c3ccc(F)cc3)cc2CC1=O,4.3,2.5,-0.6,nt,nt,-5.5
